From ChEMBL document CHEMBL3244330, “Structure--activity relationships of n-substituted dopamine and 2-amino-6,7-dihydroxy-1,2,3,4-tetrahydronaphthalene analogues: behavioral effects in lesioned and reserpinized mice” (J Med Chem, 1979)

Tests used:
Mus musculus [1] = test: Toxicity in caudectomized Swiss albino mouse at 44.6 mg/kg, ip; assay type: organism-based; set-up: dose 44.6 mg/kg, route intraperitoneal; conditions: in vivo
Mus musculus [2] = test: Postural effect on caudectomized Swiss albino mouse assessed as time duration of asymmetric posture at 29.8 mg/kg, ip; assay type: functional; conditions: route intraperitoneal
Summary of the method: (§1)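 Male Swiss albino Hale-Stoner mice with a right caudectomy made by suction. A lesion was accepted if the mouse responded to apomorphine 4 weeks after surgery. Compounds were dissolved in 0.9% saline and injected ip at random into groups of six, with a maximum dose of 0.348 mmol/kg. 18 mice were used per compound, and mice were retested after 5–6 day intervals. Onset and duration of the asymmetric posture are reported as mean ± SE from six animals.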

Mus musculus [3] = test: Reversal of reserpine-induced catalepsy in ip dosed Swiss albino (CD1) mouse; assay type: functional
Summary of the method: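 Male Swiss albino CD1 mice, 5 weeks old, got reserpine 5 mg/kg ip, then α-MTM 250 mg/kg ip 17 h later, then the test drug ip 4 h after that. Catalepsy was scored by the rubber-stopper test (time to step off the stopper). At least four doses were used, with ≥8 mice per dose. ED50 was taken from a log-probit plot of percent responders against dose.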

Mus musculus [4] = test: Postural effect on caudectomized Swiss albino mouse assessed as latency to onset time of asymmetric postural effect at 29.8 mg/kg, ip; assay type: functional; conditions: route intraperitoneal; summary of the method: as §1
Mus musculus [5] = test: Postural effect on caudectomized Swiss albino mouse assessed as latency to onset time of asymmetric postural effect at 29.9 mg/kg, ip; assay type: functional; conditions: route intraperitoneal; summary of the method: as §1
Mus musculus [6] = test: Postural effect on caudectomized Swiss albino mouse assessed as time duration of asymmetric posture at 29.9 mg/kg, ip; assay type: functional; conditions: route intraperitoneal; summary of the method: as §1
Mus musculus [7] = test: Postural effect on caudectomized Swiss albino mouse assessed as latency to onset time of asymmetric postural effect at 59.8 mg/kg, ip; assay type: functional; conditions: route intraperitoneal; summary of the method: as §1
Mus musculus [8] = test: Postural effect on caudectomized Swiss albino mouse assessed as time duration of asymmetric posture at 59.8 mg/kg, ip; assay type: functional; conditions: route intraperitoneal
Summary of the method: (§2)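 Male Swiss albino Hale-Stoner mice given a right caudectomy by suction. The lesion counted as successful if the mice reacted to apomorphine 4 weeks later. Drug was given ip in 0.9% saline, up to 0.348 mmol/kg, to randomised groups of six, with 5-6 days before reuse. Onset and duration of asymmetric posture are reported as mean ± SE from six animals.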

Mus musculus [9] = test: Postural effect on caudectomized Swiss albino mouse assessed as latency to onset time of asymmetric postural effect at 28 mg/kg, ip; assay type: functional; conditions: route intraperitoneal; summary of the method: as §1
Mus musculus [10] = test: Postural effect on caudectomized Swiss albino mouse assessed as time duration of asymmetric posture at 56 mg/kg, ip; assay type: functional; conditions: route intraperitoneal; summary of the method: as §2
Mus musculus [11] = test: Postural effect on caudectomized Swiss albino mouse assessed as latency to onset time of asymmetric postural effect at 56 mg/kg, ip; assay type: functional; conditions: route intraperitoneal; summary of the method: as §1
Mus musculus [12] = test: Postural effect on caudectomized Swiss albino mouse assessed as time duration of asymmetric posture at 28 mg/kg, ip; assay type: functional; conditions: route intraperitoneal; summary of the method: as §1
Mus musculus [13] = test: Postural effect on caudectomized Swiss albino mouse assessed as time duration of asymmetric posture at 71.5 mg/kg, ip; assay type: functional; conditions: route intraperitoneal; summary of the method: as §2
Mus musculus [14] = test: Postural effect on caudectomized Swiss albino mouse assessed as latency to onset time of asymmetric postural effect at 23.8 mg/kg, ip; assay type: functional; conditions: route intraperitoneal; summary of the method: as §1
Mus musculus [15] = test: Postural effect on caudectomized Swiss albino mouse assessed as latency to onset time of asymmetric postural effect at 47.6 mg/kg, ip; assay type: functional; conditions: route intraperitoneal; summary of the method: as §1
Mus musculus [16] = test: Postural effect on caudectomized Swiss albino mouse assessed as time duration of asymmetric posture at 47.6 mg/kg, ip; assay type: functional; conditions: route intraperitoneal; summary of the method: as §1
Mus musculus [17] = test: Postural effect on caudectomized Swiss albino mouse assessed as latency to onset time of asymmetric postural effect at 71.5 mg/kg, ip; assay type: functional; conditions: route intraperitoneal; summary of the method: as §1
Mus musculus [18] = test: Postural effect on caudectomized Swiss albino mouse assessed as time duration of asymmetric posture at 23.8 mg/kg, ip; assay type: functional; conditions: route intraperitoneal; summary of the method: as §1
Mus musculus [19] = test: Postural effect on caudectomized Swiss albino mouse assessed as time duration of asymmetric posture at 25 mg/kg, ip; assay type: functional; conditions: route intraperitoneal; summary of the method: as §1
Mus musculus [20] = test: Postural effect on caudectomized Swiss albino mouse assessed as latency to onset time of asymmetric postural effect at 25 mg/kg, ip; assay type: functional; conditions: route intraperitoneal; summary of the method: as §1
Mus musculus [21] = test: Postural effect on caudectomized Swiss albino mouse assessed as latency to onset time of asymmetric postural effect at 50 mg/kg, ip; assay type: functional; conditions: route intraperitoneal; summary of the method: as §1
Mus musculus [22] = test: Postural effect on caudectomized Swiss albino mouse assessed as time duration of asymmetric posture at 50 mg/kg, ip; assay type: functional; conditions: route intraperitoneal; summary of the method: as §2
Mus musculus [23] = test: Postural effect on caudectomized Swiss albino mouse assessed as time duration of asymmetric posture at 858 mg/kg, ip; assay type: functional; conditions: route intraperitoneal
Mus musculus [24] = test: Postural effect on caudectomized Swiss albino mouse assessed as latency to onset time of asymmetric postural effect at 858 mg/kg, ip; assay type: functional; conditions: route intraperitoneal
Mus musculus [25] = test: Postural effect on caudectomized Swiss albino mouse assessed as latency to onset time of asymmetric postural effect at 29.2 mg/kg, ip; assay type: functional; conditions: route intraperitoneal
Summary of the method: (§3)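 Male Swiss albino Hale-Stoner mice with right caudectomy by suction, used if responsive to apomorphine 4 weeks post-lesion. Compound in 0.9% saline given ip, maximum 0.348 mmol/kg. 18 mice per compound in random groups of six, retested after 5–6 day intervals. Onset latency and duration of asymmetric posture recorded; mean ± SE from six animals.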

Mus musculus [26] = test: Postural effect on caudectomized Swiss albino mouse assessed as time duration of asymmetric posture at 29.2 mg/kg, ip; assay type: functional; conditions: route intraperitoneal; summary of the method: as §3
Mus musculus [27] = test: Postural effect on caudectomized Swiss albino mouse assessed as time duration of asymmetric posture at 58.4 mg/kg, ip; assay type: functional; conditions: route intraperitoneal; summary of the method: as §3
Mus musculus [28] = test: Postural effect on caudectomized Swiss albino mouse assessed as latency to onset time of asymmetric postural effect at 58.4 mg/kg, ip; assay type: functional; conditions: route intraperitoneal; summary of the method: as §3
Mus musculus [29] = test: Postural effect on caudectomized Swiss albino mouse assessed as latency to onset time of asymmetric postural effect at 25.4 mg/kg, ip; assay type: functional; conditions: route intraperitoneal; summary of the method: as §1
Mus musculus [30] = test: Postural effect on caudectomized Swiss albino mouse assessed as time duration of asymmetric posture at 25.4 mg/kg, ip; assay type: functional; conditions: route intraperitoneal; summary of the method: as §1
Mus musculus [31] = test: Postural effect on caudectomized Swiss albino mouse assessed as latency to onset time of asymmetric postural effect at 50.8 mg/kg, ip; assay type: functional; conditions: route intraperitoneal; summary of the method: as §1
Mus musculus [32] = test: Postural effect on caudectomized Swiss albino mouse assessed as time duration of asymmetric posture at 50.8 mg/kg, ip; assay type: functional; conditions: route intraperitoneal; summary of the method: as §2
Mus musculus [33] = test: Toxicity in caudectomized Swiss albino mouse at 54.6 mg/kg, ip; assay type: organism-based; set-up: dose 54.6 mg/kg, route intraperitoneal; conditions: in vivo
Mus musculus [34] = test: Postural effect on caudectomized Swiss albino mouse assessed as time duration of asymmetric posture at 41 mg/kg, ip; assay type: functional; conditions: route intraperitoneal; summary of the method: as §1
Mus musculus [35] = test: Ratio of apomorphine ED50 to compound ED50 for reversal of reserpine-induced catalepsy in ip dosed Swiss albino (CD1) mouse; assay type: functional
Mus musculus [36] = test: Postural effect on caudectomized Swiss albino mouse assessed as latency to onset time of asymmetric postural effect at 27.3 mg/kg, ip; assay type: functional; conditions: route intraperitoneal; summary of the method: as §1
Mus musculus [37] = test: Postural effect on caudectomized Swiss albino mouse assessed as time duration of asymmetric posture at 27.3 mg/kg, ip; assay type: functional; conditions: route intraperitoneal; summary of the method: as §1
Mus musculus [38] = test: Postural effect on caudectomized Swiss albino mouse assessed as latency to onset time of asymmetric postural effect at 41 mg/kg, ip; assay type: functional; conditions: route intraperitoneal; summary of the method: as §1
Mus musculus [39] = test: Postural effect on caudectomized Swiss albino mouse assessed as time duration of asymmetric posture at 71.4 mg/kg, ip; assay type: functional; conditions: route intraperitoneal; summary of the method: as §2
Mus musculus [40] = test: Postural effect on caudectomized Swiss albino mouse assessed as latency to onset time of asymmetric postural effect at 71.4 mg/kg, ip; assay type: functional; conditions: route intraperitoneal; summary of the method: as §1

CCCN(CCc1ccc(O)c(O)c1)CCC1CCCCC1.Cl
Activity (Mus musculus [1]): Toxic
Time (Mus musculus [2]): 14.1 min
ED50 (Mus musculus [3]): 18 mg/kg
Time (Mus musculus [4]): 4.2 min

Br.CCCN(CCC)C1CCc2cc(O)c(O)cc2C1 (stereo not drawn)
Time (Mus musculus [5]): 2.8 min
Time (Mus musculus [6]): 17 min
Time (Mus musculus [7]): 2 min
ED50 (Mus musculus [3]): 1.6 mg/kg
Time (Mus musculus [8]): 31.5 min

CCCN(CCc1ccc(O)c(O)c1)Cc1ccccc1.Cl
Time (Mus musculus [9]): 5.2 min
ED50 (Mus musculus [3]): 21 mg/kg
Time (Mus musculus [10]): 26.6 min
Time (Mus musculus [11]): 5.7 min
Time (Mus musculus [12]): 7.8 min

CCCCN(CC)CCc1ccc(O)c(O)c1.Cl
Time (Mus musculus [13]): 19.4 min
Time (Mus musculus [14]): 2.1 min
Time (Mus musculus [15]): 2.3 min
Time (Mus musculus [16]): 2.5 min
ED50 (Mus musculus [3]): 34 mg/kg
Time (Mus musculus [17]): 5 min
Time (Mus musculus [18]): 4.2 min

CCCCN(CCC)CCc1ccc(O)c(O)c1.Cl
ED50 (Mus musculus [3]): 8.6 mg/kg
Time (Mus musculus [19]): 6.4 min
Time (Mus musculus [20]): 3.7 min
Time (Mus musculus [21]): 3.7 min
Time (Mus musculus [22]): 25.8 min

N[C@@H](Cc1ccc(O)c(O)c1)C(=O)O [LEVODOPA]
ED50 (Mus musculus [3]): 248 mg/kg
Time (Mus musculus [23]): 24 min
Time (Mus musculus [24]): 17.7 min

CCCN(CCc1ccccc1)CCc1ccc(O)c(O)c1.Cl
Time (Mus musculus [25]): 4.4 min
ED50 (Mus musculus [3]): 7.4 mg/kg
Time (Mus musculus [26]): 19.8 min
Time (Mus musculus [27]): 47.4 min
Time (Mus musculus [28]): 3.2 min

CCCN(CCc1ccc(O)c(O)c1)CC(C)C.Cl
Time (Mus musculus [29]): 2.8 min
ED50 (Mus musculus [3]): 7.4 mg/kg
Time (Mus musculus [30]): 18 min
Time (Mus musculus [31]): 2.6 min
Time (Mus musculus [32]): 39 min

Br.CCCCN(CCC)C1CCc2cc(O)c(O)cc2C1 (stereo not drawn)
Activity (Mus musculus [33]): Toxic
ED50 (Mus musculus [3]): 1.3 mg/kg
Time (Mus musculus [34]): 31.5 min
Ratio ED50 (Mus musculus [35]): 10
Time (Mus musculus [36]): 2.8 min
Time (Mus musculus [37]): 17 min
Time (Mus musculus [38]): 2 min

CCCN(CCC)CCc1ccc(O)c(O)c1.Cl
Time (Mus musculus [14]): 1.8 min
Time (Mus musculus [15]): 3.7 min
Time (Mus musculus [39]): 21.9 min
Time (Mus musculus [16]): 13.9 min
ED50 (Mus musculus [3]): 16 mg/kg
Time (Mus musculus [18]): 6.2 min
Time (Mus musculus [40]): 3.1 min
